# From ChEMBL document CHEMBL3739301, “Design, synthesis and biological evaluation of tricyclic diterpene derivatives as novel neuroprotective agents against ischemic brain injury” (Eur J Med Chem, 2015)
# Active and inactive are the calls of the source. The rule behind the calls is not given here.
# Assays:
# [1] = Neuroprotective activity against glutamate-induced neuronal cell death in Sprague-Dawley rat CGN cells assessed as cell viability at 10 uM preincubated for 24 hrs followed by glutamate challenge measured after 24 hrs by MTT assay (reference value: 40.4%); format: functional; settings: read-out: Activity
# [2] = Neuroprotective activity against glutamate-induced neuronal cell death in Sprague-Dawley rat CGN cells at 10 uM preincubated for 24 hrs followed by glutamate challenge measured after 24 hrs relative to control; format: functional
# [3] = Neuroprotective activity against glutamate-induced neuronal cell death in Sprague-Dawley rat CGN cells at 50 uM preincubated for 24 hrs followed by glutamate challenge measured after 24 hrs relative to control; format: functional
# Rattus norvegicus [4] = assay: Antioxidant activity in Sprague-Dawley rat transient middle cerebral artery occlusion model assessed as […] in GSH level in ipsilateral cortex at 3 mg/kg, iv measured at 24 hrs post middle cerebral artery occlusion; format: functional, organism-based
# In short: (§1)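 Rat tMCAO: 2 h suture occlusion, then reperfusion. Dosing iv at 2, 4 and 6 h after onset, 10 mg/kg (DMSO) or 3 mg/kg (saline). At 24 h the ipsilateral cortex was lysed in RIPA buffer and protein quantified by BCA. GSH concentration and SOD activity were then measured with commercial kits.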
# Rattus norvegicus [5] = assay: Anti-ischemic activity in Sprague-Dawley rat transient middle cerebral artery occlusion model assessed as reduction in neurological deficit at 3 mg/kg, iv administered for 2 to 6 hrs post middle cerebral artery occlusion measured at 24 hrs; format: functional, organism-based
# In short: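 Male SD rats (260–280 g); intraluminal nylon suture (~0.26 mm, round tip) occluded MCA for 2 h, then withdrawn for reperfusion, body temperature held at 37 °C. Given iv at 2, 4 and 6 h after ischemia onset; 10 mg/kg in DMSO or 3 mg/kg in saline; DMSO or saline vehicle controls. Neurological score at 24 h after MCAO; n = 8–12, mean ± SD.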
# [6] = Neuroprotective activity against glutamate-induced neuronal cell death in Sprague-Dawley rat CGN cells assessed as cell viability at 50 uM preincubated for 24 hrs followed by glutamate challenge measured after 24 hrs by MTT assay (reference value: 40.4%); format: functional; settings: read-out: Activity
# [7] = Neuroprotective activity against oxygen-glucose deprivation-induced neuronal cell death in Sprague-Dawley rat CGN cells at 50 uM preincubated for 24 hrs followed by induction of oxygen-glucose deprivation measured after 24 hrs relative to control; format: functional
# Rattus norvegicus [8] = assay: Antioxidant activity in Sprague-Dawley rat transient middle cerebral artery occlusion model assessed as […] in SOD level in ipsilateral cortex at 3 mg/kg, iv measured at 24 hrs post middle cerebral artery occlusion; format: functional, organism-based; in short: as §1
# [9] = Neuroprotective activity against oxygen-glucose deprivation-induced neuronal cell death in Sprague-Dawley rat CGN cells assessed as cell viability at 50 uM preincubated for 24 hrs followed by induction of oxygen-glucose deprivation measured after 24 hrs by MTT assay (reference value: 48.7%); format: functional; settings: read-out: Activity
# Rattus norvegicus [10] = assay: Anti-ischemic activity in Sprague-Dawley rat transient middle cerebral artery occlusion model assessed as reduction in infarct volume at 3 mg/kg, iv administered for 2 to 6 hrs post middle cerebral artery occlusion measured at 24 hrs by TTC staining-based morphometric analysis; format: organism-based; settings: in vivo
# In short: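 Male Sprague-Dawley rats (260-280 g), middle cerebral artery occluded 2 h by intraluminal nylon monofilament, then reperfused; body temperature held at 37 C. Drug given iv at 2, 4 and 6 h after ischemia onset (test agent in DMSO, edaravone in saline; vehicle controls). Neurological scoring at 24 h; 2 mm coronal slices stained with 2% TTC 20 min at 37 C, formalin-fixed; infarct volume by morphometry; n = 8-12.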
# [11] = Neuroprotective activity against oxygen-glucose deprivation-induced neuronal cell death in Sprague-Dawley rat CGN cells assessed as cell viability at 1 uM preincubated for 24 hrs followed by induction of oxygen-glucose deprivation measured after 24 hrs by MTT assay (reference value: 48.7%); format: functional; settings: read-out: Activity
# [12] = Neuroprotective activity against oxygen-glucose deprivation-induced neuronal cell death in Sprague-Dawley rat CGN cells at 10 uM preincubated for 24 hrs followed by induction of oxygen-glucose deprivation measured after 24 hrs relative to control; format: functional
# [13] = Neuroprotective activity against nutrient deprivation-induced neuronal cell death in Sprague-Dawley rat CGN cells at 10 uM preincubated for 24 hrs followed by induction of nutrient deprivation measured after 24 hrs relative to control; format: functional
# In short: (§2)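 Primary rat cerebellar granule neurons (8-day-old Sprague-Dawley pups, DIV 6-8) pretreated 24 h with compound (0.1% DMSO final), then deprived of B27 serum substitute for 24 h. MTT viability (0.5 mg/ml, 4 h) read at 570 nm against control = 100%; neuroprotection percentage derived from the basal deprived value; mean ± SD, n = 3.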
# [14] = Neuroprotective activity against oxygen-glucose deprivation-induced neuronal cell death in Sprague-Dawley rat CGN cells assessed as cell viability at 10 uM preincubated for 24 hrs followed by induction of oxygen-glucose deprivation measured after 24 hrs by MTT assay (reference value: 48.7%); format: functional; settings: read-out: Activity
# neuronal [15] = assay: Neuroprotective activity against glutamate-induced neuronal cell death in Sprague-Dawley rat CGN cells assessed as increase in SOD level at 10 uM preincubated for 24 hrs followed by glutamate challenge measured after 24 hrs; format: functional, cell-based
# [16] = Neuroprotective activity in Sprague-Dawley rat CGN cells assessed as upregulation of HO-1 expression after 24 hrs by Western blot analysis; format: functional, cell-based
# In short: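 Primary granule neurons treated with a concentration series for 24 h, lysed in RIPA buffer, protein by BCA. Separated on 15% SDS-PAGE, transferred to PVDF, blocked in 5% BSA. Primary antibody overnight at 4 °C, secondary 30 min at room temperature; chemiluminescent detection. HO-1 quantified by densitometry normalized to β-actin. n = 3, mean ± SD.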
# neuronal [17] = assay: Neuroprotective activity against glutamate-induced neuronal cell death in Sprague-Dawley rat CGN cells assessed as increase in cell viability preincubated for 24 hrs followed by glutamate challenge measured after 24 hrs by MTT assay; format: functional, cell-based
# [18] = Cytotoxicity against Sprague-Dawley rat CGN cells at 50 to 100 uM after 72 hrs by MTT assay; format: cell-based
# In short: (§3)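 Primary cerebellar granule neurons from 8-day SD rat pups; cytosine arabinoside […] added at 24 h, used at DIV 6–8. Cells exposed to a concentration series for 72 h, 0.1% DMSO final. Viability by MTT (0.5 mg/ml, 4 h, 37 °C); formazan dissolved in DMSO, OD 570 nm. n = 3, mean ± SD.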
# neuronal [19] = assay: Neuroprotective activity against glutamate-induced neuronal cell death in Sprague-Dawley rat CGN cells assessed as increase in GSH level at 10 uM preincubated for 24 hrs followed by glutamate challenge measured after 24 hrs; format: functional, cell-based
# In short: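 Granule neurons pretreated 24 h with […] compound, then […] for 24 h. Lysed in buffer containing protease inhibitor cocktail; protein determined by BCA. SOD activity and GSH level measured with commercial kits. n = 3, mean ± SD.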
# [20] = Cytotoxicity against Sprague-Dawley rat CGN cells at <10 uM after 72 hrs by MTT assay; format: cell-based; in short: as §3
# [21] = Neuroprotective activity against nutrient deprivation-induced neuronal cell death in Sprague-Dawley rat CGN cells assessed as cell viability at […] preincubated for 24 hrs followed by induction of nutrient deprivation measured after 24 hrs by MTT assay (reference value: 44.1%); format: functional; settings: read-out: Activity
# In short: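 Cerebellar granule neurons pretreated 24 h with 1 or […] compound (0.1% DMSO), then kept without B27 supplement for 24 h. Viability by MTT (0.5 mg/ml, 4 h, OD 570 nm) against non-deprived control (100%); neuroprotection % from basal value. n = 3, mean ± SD.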
# [22] = Neuroprotective activity against nutrient deprivation-induced neuronal cell death in Sprague-Dawley rat CGN cells at […] preincubated for 24 hrs followed by induction of nutrient deprivation measured after 24 hrs relative to control; format: functional; in short: as §2
# [23] = Permeability of the compound at 25 ug/ml after 18 hrs by PAMPA assay; format: ADME; settings: read-out: permeability
smiles,measurement,setting,value
COc1cc2c(cc1C(C)=O)CC[C@H]1C(C)(C)C(=O)CC[C@]21C,viability at 10 µM,[1],69.7%
same,Activity,[2],49.2%
COc1cc2c(cc1C(=O)N1CCCCC1)CC[C@H]1C(C)(C)[C@@H](O)CC[C@]21C,viability at 10 µM,[1],79.1%
same,Activity,[2],64.9%
COc1cc2c(cc1C(=O)O)CC[C@H]1C(C)(C)[C@@H](O)CC[C@]21C,viability at 10 µM,[1],54%
same,Activity,[2],22.8%
CC1=NN(c2ccccc2)C(=O)C1 [EDARAVONE],Activity,[3],77.7%
same,Activity,Rattus norvegicus [4],Active
same,Activity,Rattus norvegicus [5],Active
same,viability at 50 µM,[6],86.7%
same,Activity,[7],72.3%
same,Activity,Rattus norvegicus [8],Active
same,viability at 50 µM,[9],85.8%
same,Activity,Rattus norvegicus [10],Active
CC(=O)c1cc2c(cc1O)[C@@]1(C)CC[C@H](O)C(C)(C)[C@@H]1CC2,viability at 10 µM,[1],77.1%
same,Activity,[2],61.6%
CCCCCCCC(=O)c1cc2c(cc1OC)[C@@]1(C)CC[C@H](O)C(C)(C)[C@@H]1CC2,viability at 10 µM,[1],40.5%
COc1cc2c(cc1C(C)=O)CC[C@H]1C(C)(C)[C@@H](O)CC[C@]21C,viability at 1 µM,[11],51.1%
same,viability at 10 µM,[1],85.2%
same,Activity,[12],50.3%
same,Activity,[13],19.5%
same,Activity,[2],75.2%
same,viability at 10 µM,[14],74.5%
same,Activity,neuronal [15],Active
same,Activity,[16],Dose-dependent effect
same,Activity,neuronal [17],Dose-dependent effect
same,Activity,[18],Toxic
same,Activity,neuronal [19],Active
same,Activity,[20],Non-toxic
COc1cc2c(cc1C(=O)NCC(=O)O)CC[C@H]1C(C)(C)[C@@H](O)CC[C@]21C,viability at 10 µM,[1],57.1%
same,Activity,[2],28%
CC(=O)N[C@@H](CS)C(=O)O [ACETYLCYSTEINE],viability,[21],53.7%
same,Activity,[22],17.2%
COC(=O)c1cc2c(cc1OC)[C@@]1(C)CC[C@H](O)C(C)(C)[C@@H]1CC2,viability at 1 µM,[11],43.9%
same,viability at 10 µM,[1],72.4%
same,Activity,[12],38.4%
same,Activity,[13],13.6%
same,Activity,[2],53.7%
same,viability at 10 µM,[14],68.4%
same,Activity,neuronal [17],Dose-dependent effect
same,Activity,[20],Non-toxic
COc1cc2c(cc1CO)CC[C@H]1C(C)(C)[C@@H](O)CC[C@]21C,viability at 10 µM,[1],64.4%
same,Activity,[2],40.3%
COc1cc2c(cc1C(=O)N(C)C)CC[C@H]1C(C)(C)[C@@H](O)CC[C@]21C,viability at 10 µM,[1],70.7%
same,Activity,[2],50.8%
COCCC(=O)c1cc2c(cc1OC)[C@@]1(C)CC[C@H](O)C(C)(C)[C@@H]1CC2,viability at 10 µM,[1],71.5%
same,Activity,[2],52.2%
COc1cc2c(cc1C(C)=O)CC[C@H]1C(C)(C)[C@@H](OC(=O)C(F)(F)F)CC[C@]21C,viability at 1 µM,[11],48.2%
same,viability at 10 µM,[1],81%
same,Activity,[12],23%
same,Activity,[13],5%
same,Activity,[2],68.1%
same,viability at 10 µM,[14],60.5%
same,Activity,neuronal [17],Dose-dependent effect
same,"Papp at 18 h, 25 ug/ml",[23],7.31 ×10⁻⁶ cm/s
same,Activity,[20],Non-toxic
CCOC(=O)c1cc2c(cc1OC)[C@@]1(C)CC[C@H](O)C(C)(C)[C@@H]1CC2,viability at 10 µM,[1],73.1%
same,Activity,[2],54.9%
CCCCOC(=O)c1cc2c(cc1OC)[C@@]1(C)CC[C@H](O)C(C)(C)[C@@H]1CC2,viability at 10 µM,[1],71%
same,Activity,[2],51.3%
COc1cc2c(cc1C(C)=O)CC[C@H]1C(C)(C)[C@@H](OC(C)=O)CC[C@]21C,viability at 1 µM,[11],50%
same,viability at 10 µM,[1],80.4%
same,Activity,[12],22%
same,Activity,[13],6%
same,Activity,[2],67.1%
same,viability at 10 µM,[14],60%
same,Activity,neuronal [17],Dose-dependent effect
same,Activity,[18],Toxic
same,Activity,[20],Non-toxic
C#CCNC(=O)c1cc2c(cc1OC)[C@@]1(C)CC[C@H](O)C(C)(C)[C@@H]1CC2,viability at 1 µM,[11],59.7%
same,viability at 10 µM,[1],81.7%
same,Activity,[12],37.2%
same,Activity,[13],17%
same,Activity,[2],69.3%
same,viability at 10 µM,[14],67.8%
same,Activity,neuronal [17],Dose-dependent effect
same,Activity,[18],Toxic
same,Activity,[20],Non-toxic
CCC(=O)c1cc2c(cc1OC)[C@@]1(C)CC[C@H](O)C(C)(C)[C@@H]1CC2,viability at 10 µM,[1],63.2%
same,Activity,[2],38.3%
CNC(=O)c1cc2c(cc1OC)[C@@]1(C)CC[C@H](O)C(C)(C)[C@@H]1CC2,viability at 10 µM,[1],77.3%
same,Activity,[2],61.9%
CCNC(=O)c1cc2c(cc1OC)[C@@]1(C)CC[C@H](O)C(C)(C)[C@@H]1CC2,viability at 10 µM,[1],78.2%
same,Activity,[2],63.4%
COc1cc2c(cc1C(=O)C(C)C)CC[C@H]1C(C)(C)[C@@H](O)CC[C@]21C,viability at 10 µM,[1],38.8%
